Results gathered from unrelated publications.
Protocols differ between the studies behind these lines.
Target: Tyrosine-protein kinase Blk (BLK, Homo sapiens, UniProt P51451)

COc1cnc(Nc2cccc(S(N)(=O)=O)c2)nc1N1CCN(c2ccccc2)CC1  remaining binding (binding; competition with immobilised ligand; 1 µM): 80%
Cc1c(C(=O)O)cc(-c2ccc(C3CCNCC3)cc2)c2ccc(-c3ccc(C(F)(F)F)cc3)cc12  remaining binding (cell-free assay; competition with immobilised ligand; 1 µM): 100%
CN(C)c1ncc(F)c(-c2cnn3ncccc23)n1  remaining binding (binding; 1 µM): 90%
FC(F)(F)c1ccc2c(c1)nc(-c1cccnc1)n2C1CC1  remaining binding (cell-free assay; competition with immobilised ligand; 1 µM): 96%
C[C@@H]1CCN(c2nccc(-c3cnn4ncccc34)n2)C1  remaining binding (binding; 1 µM): 100%
O=C(NCC1CCOCC1)c1n[nH]cc1NC(=O)c1c(F)cccc1F  remaining binding (binding; competition with immobilised ligand; 1 µM): 100%
C=CC(=O)N1CCC(C(=O)NCC(=O)N2CCN(c3nc(-c4cnc(N)nc4C(F)F)nc(N4CCOCC4)n3)CC2)CC1  remaining binding (binding; competition with immobilised ligand; 1 µM): 100%
O=C(c1ccc(Nc2nccc(-c3cc4ccccc4s3)n2)cc1)N1CCC(N2CCCC2)CC1  remaining binding (binding; competition with immobilised ligand; 1 µM): 100%
COc1ccc2c(O[C@@H]3C[C@H]4C(=O)N[C@]5(C(=O)O)CC5/C=C\CCCCC[C@H](NC(=O)OC5CCCC5)C(=O)N4C3)cc(-c3csc(NC(=O)C(C)C)n3)nc2c1C (stereo partly shown)  remaining binding (cell-free assay; competition with immobilised ligand; 1 µM): 97%
c1cncc(-c2cccc(Nc3nccc(NC4CCCCC4)n3)c2)c1  remaining binding (binding; competition with immobilised ligand; 10 µM): 5.8%
FC(F)(F)Oc1cccc(-c2cnc3ccc(-c4ccncc4)nn23)c1  remaining binding (cell-free assay; competition with immobilised ligand; 5 µM): 51%
c1cnn2ncc(-c3ccnc(N4CCC45COC5)n3)c2c1  remaining binding (binding; 1 µM): 100%
COc1ncc2cc3ccccc3nc2c1C#N  remaining binding (cell-free assay; competition with immobilised ligand; 5 µM): 87%
Cc1cnn2ncc(-c3ccnc(N(C)C)n3)c2c1  remaining binding (binding; 1 µM): 28%
O=C(N1CCS(=O)(=O)CC1)N1C[C@H](c2ccc(OC(F)(F)F)cc2)C[C@H](c2nc(C3CC3)no2)C1  remaining binding (cell-free assay; competition with immobilised ligand; 1 µM): 100%
O=C(c1ccc(Nc2ncc(Cl)c(-c3cc4ccccc4s3)n2)cc1)N1CCC(N2CCCC2)CC1  remaining binding (binding; competition with immobilised ligand; 1 µM): 100%
c1ccc(N2CCN(Cc3nc4ccccc4[nH]3)CC2)nc1  remaining binding (cell-free assay; competition with immobilised ligand; 1 µM): 100%
CN(c1nccc(-c2cnn3ncccc23)n1)C1CC1  remaining binding (binding; 1 µM): 100%
COc1cc(-c2cn(C3CCc4ccccc4N(CC(F)(F)F)C3=O)nn2)ccc1-n1ccc(C)n1 (stereo not shown)  remaining binding (cell-free assay; competition with immobilised ligand; 1 µM): 100%
O=C(NCCCN1CCOCC1)c1ccc(Nc2nccc(-c3cc4ccccc4s3)n2)cc1  remaining binding (binding; competition with immobilised ligand; 1 µM): 100%
CO[C@@H](C)c1c(Nc2ccc([C@@H](N(C)C(=O)C3CCS(=O)(=O)CC3)C(F)(F)F)cc2)cnc2cc(Cl)nn12  remaining binding (cell-free assay; competition with immobilised ligand; 1 µM): 56%
N[C@H]1CCN(c2nccc(-c3cnn4ncccc34)n2)C1  remaining binding (binding; 1 µM): 100%
